Key:
Details in all cases: Aorta
[1] = In vitro maximal vasorelaxation of endothelium-denuded rat aortic rings, expressed as percentage contractile tension.; format: functional
Method in brief: (§1)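 Thoracic aortic rings were taken from male normotensive Wistar rats (250–350 g) and equilibrated for 60 min. Rings relaxing ≥10% to ACh 10 μM after NE 1 μM precontraction were discarded. Rings were contracted with KCl 20 mM, then 3-fold increasing concentrations were added cumulatively. Efficacy is the maximal relaxation as % of KCl tone, or the response at the 0.1 mM limit concentration. Mean ± standard error of 5–10 experiments.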

[2] = In vitro maximal vasorelaxing effect evoked on endothelium-denuded rat aortic rings in the presence of 1 uM glibenclamide; format: functional
Method in brief: (§2)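 Glibenclamide 1 μM was added to endothelium-denuded male Wistar rat aortic rings before the 20 mM KCl contraction. Compound was then added cumulatively in 3-fold increasing concentrations, and relaxation was expressed relative to the KCl tone. Student t test against control, P < 0.05. Mean ± standard error, 5–10 experiments.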

[3] = In vitro maximal vasorelaxing effect evoked on endothelium-denuded rat aortic rings was expressed as percentage contractile tension in the presence of 60 mM KCl
[4] = In vitro vasorelaxing effect evoked on endothelium-denuded rat aortic rings in the presence of 1 uM glibenclamide; format: functional, tissue-based; method in brief: as §2
Rattus norvegicus [5] = species: Rattus norvegicus; test: In vitro maximal vasorelaxing effect evoked on endothelium-denuded rat aortic rings was expressed as percentage contractile tension; The compound was ineffective; format: functional, tissue-based; method in brief: as §1
Rattus norvegicus [6] = species: Rattus norvegicus; test: In vitro vasorelaxing effect evoked on endothelium-denuded rat aortic rings expressed as half reduction of the contractile tone; The compound was ineffective; format: functional, tissue-based
[7] = In vitro vasorelaxing effect evoked on endothelium-denuded rat aortic rings expressed as percentage efficacy (%) recorded in the presence of 1 uM glibenclamide
[8] = In vitro vasorelaxing effect evoked on endothelium-denuded rat aortic rings expressed as potency significantly different from respective control; format: functional, tissue-based
[9] = In vitro vasorelaxing effect evoked on endothelium-denuded rat aortic rings in the presence of 1 uM glibenclamide

Compound | Emax [1] [%] | Emax [2] [%] | Emax [3] [%] | IC50 [4] [nM] | further results
CC1(C)CN(N2CCCC2=O)c2cc(Br)ccc2S1(=O)=O | 100 | – | – | – | –
CC(=O)N1CC(C)(C)Sc2ccc(Br)cc21 | 100 | – | – | – | –
CC1(C)CN(C2=CCCC2=O)c2cc([N+](=O)[O-])ccc2S1 | 98 | 90 | 26 | 417 | –
CC1(C)CN(NC(=O)c2cccc(F)c2)c2cc(Br)ccc2S1 | 95 | 58 | – | – | –
CC1(C)CN(C2=CCCC2=O)c2cc(C#N)ccc2S1 | 95 | 100 | 18 | 69.2 | –
CC(=O)N1CC(C)(C)Sc2ccc([N+](=O)[O-])cc21 | – | – | – | – | NE (Rattus norvegicus [5]): Ineffective; NE (Rattus norvegicus [6]): Ineffective
C=CCN1CC(C)(C)Sc2ccc(C(F)(F)F)cc21 | 97 | – | – | – | –
CC1(C)CN(N2CCCC2=O)c2cc(Br)ccc2[S+]1[O-] (stereo not drawn) | 96 | – | – | – | –
CC1(C)CN(N2CCCC2=O)c2cc([N+](=O)[O-])ccc2S1 | 91 | – | – | – | –
CC1(C)CN(NC(=O)c2cccc(F)c2)c2cc([N+](=O)[O-])ccc2S1 | 91 | 93 | 15 | 302 | –
CC1(C)CN(N2CCCC2=O)c2cc(Br)ccc2S1 | 100 | 99 | 30 | 2400 | –
CC1(C)Sc2ccc(C(F)(F)F)cc2NC1=O | – | – | – | – | Emax [7]: 81%; IC50 [8]: 28200 nM
CC1(C)CN(C2=CCCC2=O)c2cc(Br)ccc2S1 | 99 | 92 | 28 | – | IC50 [9]: 525 nM
CC1(C)Oc2ccc(C#N)cc2[C@@H](N2CCCC2=O)[C@@H]1O [LEVCROMAKALIM] | 100 | – | – | – | –
CC(=O)NN1CC(C)(C)Sc2ccc(Br)cc21 | 100 | – | – | – | –
CC(=O)NN1CC(C)(C)Sc2ccc([N+](=O)[O-])cc21 | 92 | 95 | 24 | 93.3 | –
CC1(C)CN(C2=CCCC2=O)c2cc(C(F)(F)F)ccc2S1 | 99 | 87 | 35 | 437 | –
CC1(C)CN(N2CCCCC2=O)c2cc(Br)ccc2S1 | 100 | – | – | – | –
CC1(C)CN(N2CCCC2=O)c2cc(C#N)ccc2S1 | 98 | – | – | – | –
